Experimental data: ChEMBL document CHEMBL1142101, “Cytotoxic diterpenoids from the bark of Pseudolarix kaempferi and their structure-activity relationships” (J Nat Prod, 2007); call rule not given here

Experiments:
[1] = test system: HL-60; test: Cytotoxicity against human HL60 cells after 48 hrs by MTT assay; assay type: cell-based; settings: for IC50: Homo sapiens, HL-60, 48 h; for Activity: human, hl-60, 48 h
Procedure, shortened: (§1)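 Cells seeded in 96-well plates and exposed to serial dilutions of test compound spanning 10-2 to 102 µM. Incubated 48 h at 37 °C in humidified air with 5% CO2. Growth inhibition read by MTT. IC50 taken as the concentration (µM) giving 50% inhibition of cell growth.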

[2] = Cytotoxicity against human Bel7402 cells after 48 hrs by MTT assay; assay type: cell-based, Bel-7402; settings: for Activity: human, bel-7402, 48 h; procedure, shortened: as §1
[3] = Cytotoxicity against human BGC823 cells after 48 hrs by MTT assay; assay type: cell-based, BGC-823; settings: for IC50: Homo sapiens, BGC-823, 48 h; for Activity: human, bgc-823, 48 h; procedure, shortened: as §1
[4] = Homo sapiens, Bel-7402, 48 h, read-out: IC50

SMILES | IC50 [1] [µM] | IC50 [2, 4] [µM] | IC50 [3] [µM] | Activity [1] | IC50 ([2]; bel-7402) | Activity [3] | Activity [2]
O=c1[nH]cc(F)c(=O)[nH]1 [FLUOROURACIL] | 0.16 | 23.2 | 31.2 | – | – | – | –
CC1=CC[C@@]23CC[C@@H]([C@@](C)(/C=C/C=C(\C)C(=O)O[C@@H]4O[C@H](CO)[C@@H](O)[C@H](O)[C@H]4O)OC2=O)[C@@]3(O)CC1 | – | – | – | Not Active | Not Active | Not Active | –
COC(=O)C1=CC[C@@]23CC[C@@H]([C@@](C)(/C=C/C=C(\C)C(=O)O)OC2=O)[C@@]3(O)CC1 [PSEUDOLARIC ACID C] | – | – | – | Not Active | Not Active | Not Active | –
CC(=O)O[C@]12CC=C(C)[C@H](O)C[C@]13CC[C@H]2[C@@](C)(/C=C/C=C(\C)C(=O)O)OC3=O [PSEUDOLARIC ACID G] | 11 | > 100 | > 100 | – | – | – | –
COC(=O)C1=CC[C@@]23CC[C@@H]([C@@](C)(/C=C/C=C(\C)C(=O)OCC(O)CO)OC2=O)[C@@]3(O)CC1 (stereo partly drawn) | – | – | – | Not Active | – | Not Active | Not Active
CC(=O)O[C@]12CCC(C)=CC[C@]13CC[C@H]2[C@@](C)(/C=C/C=C(\C)C(=O)O)OC3=O [PSEUDOLARIC ACID A] | 1.51 | > 100 | > 100 | – | – | – | –
COC(=O)C1=CC[C@@]23CC[C@@H]([C@@](C)(/C=C/C=C(\C)C(=O)O)OC2=O)[C@@]3(OC(C)=O)CC1 [PSEUDOLARIC ACID B] | 0.59 | > 100 | > 100 | – | – | – | –
CC1=CC[C@@]23CC[C@@H]([C@@](C)(/C=C/C=C(\C)C(=O)O)OC2=O)[C@@]3(O)CC1 [DEACETYLPSEUDOLARIC ACID A] | – | – | – | Not Active | – | Not Active | Not Active
CC(=O)O[C@]12CCC(C(=O)O)=CC[C@]13CC[C@H]2[C@@](C)(/C=C/C=C(\C)C(=O)O)OC3=O [PSEUDOLARIC ACID C2] | – | – | > 100 | Not Active | – | – | Not Active
CC1=CC[C@@]23CC[C@@H]([C@@](C)(/C=C/C=C(\C)C(=O)OCC(O)CO)OC2=O)[C@@]3(O)CC1 (stereo partly drawn) | – | – | – | Not Active | – | Not Active | Not Active
CC(=O)O[C@]12CC=C(C)C(=O)C[C@]13CC[C@H]2[C@@](C)(/C=C/C=C(\C)C(=O)O)OC3=O [PSEUDOLARIC ACID F] | 55.4 | > 100 | – | – | – | Not Active | –
